Legend:
[1] = Cmax in C57B16 mouse at 10 mg/kg, po by LC-MS/MS analysis; type: ADME, organism-based; design: dose 10 mg/kg, route oral; conditions: in vivo
[2] = AUCt in C57B16 mouse at 10 mg/kg, po by LC-MS/MS analysis; type: ADME, organism-based; conditions: in vivo
[3] = AUCt in Sprague-Dawley rat at 5 mg/kg, po by LC-MS/MS analysis; type: ADME, organism-based; conditions: in vivo
How it was run: (§1)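 Whole blood (250 μL) drawn via jugular vein cannula, n = 3. The iv route was sampled at 5, 15 and 30 min and 1, 2, 4, 8 and 24 h; the oral route at 15 and 30 min and 1, 2, 4, 8 and 24 h. LC-MS/MS quantitation.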

[4] = Cmax in Sprague-Dawley rat at 5 mg/kg, po by LC-MS/MS analysis; type: ADME, organism-based; design: dose 5 mg/kg, route oral; conditions: in vivo
[5] = Volume of distribution at steady state in C57B16 mouse at 3 mg/kg, iv by LC-MS/MS analysis; type: ADME, organism-based; conditions: in vivo
[6] = Oral bioavailability in Sprague-Dawley rat at 5 mg/kg by LC-MS/MS analysis; type: ADME, organism-based; conditions: in vivo
[7] = Ratio of drug uptake in Sprague-Dawley rat brain to plasma at 5 mg/kg, po after 1 hr by LC-MS/MS analysis; type: ADME, organism-based
How it was run: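 Fasted male rats (n = 2) received the monotartrate salt orally at 5 mg kg⁻¹. Plasma, brain and CSF levels were measured 1 h after dosing, and the ratio was taken from mean values.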

[8] = Solubility of the compound at pH 7.4; type: physicochemical; conditions: buffer
[9] = AUCt in Sprague-Dawley rat at 1 mg/kg, iv by LC-MS/MS analysis; type: ADME, organism-based; conditions: in vivo; how it was run: as §1
[10] = Oral bioavailability in C57B16 mouse at 10 mg/kg by LC-MS/MS analysis; type: ADME, organism-based; conditions: in vivo
[11] = AUCt in C57B16 mouse at 3 mg/kg, iv by LC-MS/MS analysis; type: ADME, organism-based; conditions: in vivo
[12] = Volume of distribution at steady state in Sprague-Dawley rat at 1 mg/kg, iv by LC-MS/MS analysis; type: ADME, organism-based; conditions: in vivo
How it was run: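 Male Sprague-Dawley rats (350–400 g) received the monotartrate salt in 10:10:80 DMSO/Tween 80/water at 1 mg ml⁻¹, 1 mg kg⁻¹ i.v. or 2 mg kg⁻¹ p.o. Peripheral whole blood was sampled at 5, 15 and 30 min and 1, 2, 4, 6 and 8 h after dosing.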

[13] = Cmax in Sprague-Dawley rat at 2 mg/kg, po by LC-MS/MS analysis; type: ADME, organism-based; design: dose 2 mg/kg, route oral; conditions: in vivo
How it was run: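 Male Sprague-Dawley rats (350–400 g) given monotartrate salt as 1 mg ml⁻¹ solution in 10:10:80 DMSO/Tween 80/water, 1 mg kg⁻¹ i.v. or 2 mg kg⁻¹ p.o.; peripheral whole blood sampled at 5, 15, 30 min and 1, 2, 4, 6, 8 h; concentrations by LC-MS/MS.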

[14] = Ratio of drug uptake in C57B16 mouse brain to plasma at 10 mg/kg, ip after 120 mins by LC-MS/MS analysis; type: ADME, organism-based; conditions: 2 h
How it was run: (§2)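 C57Bl6 mice (n = 6) were given the monotartrate salt i.p. at 10 mg kg⁻¹ (1 mg ml⁻¹ in DMSO/Tween 80/water 1:1:8). Plasma (EDTA) and brain were taken at 30 and 120 min. Brain homogenate was precipitated with acetonitrile, levels were measured by LC-MS/MS, and values were derived by noncompartmental fitting.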

[15] = AUC (0 to infinity) in Sprague-Dawley rat at 2 mg/kg, po by LC-MS/MS analysis; type: ADME, organism-based; design: dose 2 mg/kg, time infinity, route oral; conditions: in vivo
How it was run: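 Male Sprague-Dawley rats (350–400 g) dosed orally as the monotartrate salt, a 1 mg ml⁻¹ solution in 10:10:80 DMSO/Tween 80/water (v/v/v). Peripheral whole blood sampled at 5, 15 and 30 min and 1, 2, 4, 6 and 8 h post-dose. Concentrations measured by LC-MS/MS.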

[16] = Oral bioavailability in Sprague-Dawley rat at 2 mg/kg by LC-MS/MS analysis; type: ADME, organism-based; conditions: in vivo
[17] = AUC (0 to infinity) in Sprague-Dawley rat at 1 mg/kg, iv by LC-MS/MS analysis; type: ADME, organism-based; design: dose 1 mg/kg, route intravenous, time infinity; conditions: in vivo
[18] = Ratio of drug uptake in C57B16 mouse brain to plasma at 10 mg/kg, ip after 30 mins by LC-MS/MS analysis; type: ADME, organism-based; conditions: 0.5 h; how it was run: as §2

| SMILES | Cmax [1] [ng/mL] | AUCt [2] [ng·h/mL] | AUCt [3] [ng·h/mL] | Cmax [4] [ng/mL] | Vdss [5] [L/kg] | F [6] [%] | BPR [7] | solubility [8] [µM] | AUCt [9] [ng·h/mL] | F [10] [%] | AUCt [11] [ng·h/mL] | Vdss [12] [L/kg] | Cmax [13] [ng/mL] | BPR [14] | AUC [15] [ng·min/mL] | F [16] [%] | AUC [17] [ng·min/mL] | BPR [18] |
| --- | --- | --- | --- | --- | --- | --- | --- | --- | --- | --- | --- | --- | --- | --- | --- | --- | --- | --- |
| CCc1cc(F)c2nc(N3CCC(NC4CCOCC4)CC3)c(-c3nc(C)no3)c(C)c2c1.O=C(O)C(O)C(O)C(=O)O | 80.9 | 265 | 232 | 39.1 | 7.72 | 30.2 | 2.2 | 74 | 153 | 12 | 725 | 13.8 |  |  |  |  |  |  |
| Cc1ccc2nc(N3CCC(NC4CCOCC4)CC3)c(-c3nc(C)no3)cc2c1.O=C(O)C(O)C(O)C(=O)O |  |  |  |  |  |  |  |  |  |  |  | 12.95 | 110.16 | 3.8 | 1705 | 20 | 12740 | 2.9 |
